Experimental data as given in ChEMBL document CHEMBL1137294, “Adenosine mimetics as inhibitors of NAD+-dependent histone deacetylases, from kinase to sirtuin inhibition” (J Med Chem, 2006).
Activity calls are given as the source filed them. The calls are words filed in the database; no cut-off is given here.

Columns and labels:
[1] = target: T1, NAD-dependent protein deacetylase sirtuin-2 (Homo sapiens) (UniProt Q8IXJ6); experiment: Inhibition of human recombinant SIRT2 at 12.5 uM
T1 sequence (whole entry): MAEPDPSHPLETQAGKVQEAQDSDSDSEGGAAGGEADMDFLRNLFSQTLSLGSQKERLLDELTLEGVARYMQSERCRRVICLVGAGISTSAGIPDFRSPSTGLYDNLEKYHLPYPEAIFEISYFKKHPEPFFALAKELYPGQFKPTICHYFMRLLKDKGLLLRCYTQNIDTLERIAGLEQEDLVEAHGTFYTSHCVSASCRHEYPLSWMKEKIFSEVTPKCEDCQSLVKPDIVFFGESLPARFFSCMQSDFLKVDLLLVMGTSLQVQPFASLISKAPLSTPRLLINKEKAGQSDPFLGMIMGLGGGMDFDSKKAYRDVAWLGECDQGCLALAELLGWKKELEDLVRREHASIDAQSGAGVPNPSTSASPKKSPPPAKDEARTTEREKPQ
Outline: (§1)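 Homogeneous fluorescent deacetylase assay with recombinant SIRT1 or SIRT2 (SIRT2 full-length, N-terminal His6, expressed in E. coli BL21). Inhibition taken from remaining substrate versus no-inhibitor control. Run at least in duplicate, inhibitors added from DMSO stocks.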

[2] = target: T2, NAD-dependent protein deacetylase sirtuin-2 (Homo sapiens, UniProt Q8IXJ6); experiment: Inhibition of human recombinant SIRT2; outline: as §1
T2 sequence (Q8IXJ6 whole entry): T1 sequence (whole entry)

[3] = target: T2, NAD-dependent protein deacetylase sirtuin-2; experiment: Inhibition of human recombinant SIRT2 by radioactive deacetylase assay
Outline: (§2)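 Radioactive deacetylase assay with recombinant SIRT1 or SIRT2. Substrate was [3H]-acetylated histone H4 N-terminal peptide (residues 1-25). Released [3H]acetic acid quantified by scintillation counting.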

[4] = target: T3, NAD-dependent protein deacetylase sirtuin-1 (Homo sapiens, UniProt Q96EB6); experiment: Inhibition of human SIRT1; outline: as §1
T3 sequence (Q96EB6 whole entry): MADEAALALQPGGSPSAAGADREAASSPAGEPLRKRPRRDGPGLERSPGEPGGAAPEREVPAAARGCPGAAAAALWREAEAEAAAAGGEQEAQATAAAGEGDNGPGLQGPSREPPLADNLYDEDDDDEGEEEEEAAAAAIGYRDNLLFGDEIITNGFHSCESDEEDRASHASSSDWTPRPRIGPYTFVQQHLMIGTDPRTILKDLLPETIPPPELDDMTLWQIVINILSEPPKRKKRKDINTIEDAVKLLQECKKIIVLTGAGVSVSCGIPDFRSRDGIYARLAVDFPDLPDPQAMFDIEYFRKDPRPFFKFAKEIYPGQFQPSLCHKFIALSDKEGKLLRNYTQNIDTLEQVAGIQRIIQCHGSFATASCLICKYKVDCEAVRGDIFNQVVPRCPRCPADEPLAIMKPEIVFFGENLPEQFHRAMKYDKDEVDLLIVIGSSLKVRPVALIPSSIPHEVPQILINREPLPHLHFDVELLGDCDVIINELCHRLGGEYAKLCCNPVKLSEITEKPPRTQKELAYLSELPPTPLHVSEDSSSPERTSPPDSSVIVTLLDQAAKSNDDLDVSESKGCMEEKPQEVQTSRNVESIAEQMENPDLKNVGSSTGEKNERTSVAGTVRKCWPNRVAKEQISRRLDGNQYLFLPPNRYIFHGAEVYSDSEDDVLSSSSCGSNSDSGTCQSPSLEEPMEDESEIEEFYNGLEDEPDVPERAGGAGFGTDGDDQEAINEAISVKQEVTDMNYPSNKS

[5] = target: T3, NAD-dependent protein deacetylase sirtuin-1; experiment: Inhibition of human SIRT1 by radioactive deacetylase assay; outline: as §2
[6] = target: T2, NAD-dependent protein deacetylase sirtuin-2; experiment: Inhibition of human recombinant SIRT2 by fluorescent deacetylase assay; outline: as §1
[7] = target: T3, NAD-dependent protein deacetylase sirtuin-1; experiment: Inhibition of human SIRT1 by fluorescent deacetylase assay
Outline: (§3)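 Homogeneous fluorescent deacetylase assay with recombinant SIRT1 or SIRT2 (SIRT2 full-length, N-terminal His6, expressed in E. coli BL21). Reaction held ZMAL substrate 10.5 µM and NAD+ 500 µM, run 4 h at 37 °C. Deacetylated product developed by tryptic digest; fluorescence read at ex 390/em 460 nm. Inhibition taken from remaining substrate versus no-inhibitor control. Run at least in duplicate, inhibitors added from DMSO stocks.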

[8] = target: T4, NAD-dependent protein deacetylase sirtuin-1 (Homo sapiens) (UniProt Q96EB6); experiment: Inhibition of human SIRT1 at 50 uM; outline: as §3
T4 sequence (whole entry): T3 sequence (Q96EB6 whole entry)

[9] = target: T1, NAD-dependent protein deacetylase sirtuin-2 (Homo sapiens); experiment: Inhibition of human recombinant SIRT2 at 50 uM
Outline: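 N-terminally His6-tagged full-length human SIRT2, expressed in E. coli BL21. Homogeneous fluorescent deacetylase assay with ZMAL substrate (10.5 µM) and NAD+ (500 µM), 4 h at 37 °C. Inhibitor was added from DMSO stock. After stopping, a tryptic digest developed the fluorophore (ex 390/em 460 nm). Inhibition was taken from remaining substrate versus an uninhibited control, run at least in duplicate.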

[10] = target: T1, NAD-dependent protein deacetylase sirtuin-2 (Homo sapiens); experiment: Inhibition of SIRT2 in A549 cells assessed as ability to induce hyperacetylation of tubulin by Western blot analysis at 0.1 uM; format: cell-based
Outline: (§4)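 A549 human lung carcinoma cells grown in DMEM with 10% FBS, penicillin-streptomycin and 2 mM L-glutamine. Plated 1 day before treatment, then exposed to compound for 6 h. Cells washed with PBS and lysed in buffer containing 400 nM TSA. Lysates run on 10% SDS-PAGE and western blotted for acetylated alpha-tubulin against total alpha-tubulin.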

[11] = target: T1, NAD-dependent protein deacetylase sirtuin-2 (Homo sapiens); experiment: Inhibition of SIRT2 in A549 cells assessed as ability to induce hyperacetylation of tubulin by Western blot analysis; format: cell-based; outline: as §4

Structure (SMILES): O=C(O)c1cc(NCc2cc(O)ccc2O)ccc1O
- inhibition [1]: > 60%

Structure (SMILES): COCc1cc(-c2c(COC)cc(O)c(O)c2O)c(O)c(O)c1O
- inhibition [1]: > 60%

Structure (SMILES): COC(=O)/C=C/c1cc(O)ccc1O
- inhibition [1]: > 60%

Structure (SMILES): CN1C(=O)C(c2cn(CCCCCCCO)c3ccccc23)=C(c2cn(CCCCCCCO)c3ccccc23)C1=O
- IC50 [2]: > 100 µM

Structure (SMILES): CC(=O)c1c(O)c(C)c(O)c(Cc2c(O)c3c(c(C(=O)/C=C/c4ccccc4)c2O)OC(C)(C)C=C3)c1O
- inhibition [1]: > 60%

Structure (SMILES): Cn1c2ccccc2c2c3c(c4c5ccccc5n(CCC#N)c4c21)CNC3=O [GO-6976]
- IC50 [2]: > 100 µM

Structure (SMILES): CN1C(=O)C(c2c[nH]c3ccccc23)=C(c2c[nH]c3ccccc23)C1=O
- IC50 [3]: 24.1 µM
- IC50 [4]: > 50 µM
- IC50 [2]: 33 µM
- IC50 [5]: 15.7 µM
- IC50 [6]: 33 µM
- IC50 [7]: > 50 µM

Structure (SMILES): O=C1Nc2ccc(I)cc2C1=Cc1cc(Br)c(O)c(Br)c1
- inhibition [1]: > 60%

Structure (SMILES): O=C1Cc2c([nH]c3ccc(Br)cc23)-c2ccccc2N1 [KENPAULLONE]
- IC50 [2]: > 100 µM

Structure (SMILES): CN(C)C[C@H]1OCCn2cc(c3ccccc32)C2=C(C(=O)NC2=O)c2cn(c3cccc(F)c23)C[C@H]1F
- Activity [8]: inactive
- IC50 [2]: > 50 µM

Structure (SMILES): C=CC(=O)c1ccc2ccccc2c1
- inhibition [1]: > 60%

Structure (SMILES): ONC1=Nc2ccccc2-c2[nH]c3ccc(Br)cc3c2C1
- inhibition [9]: 43.1%

Structure (SMILES): CCCCCCCn1cc(C2=C(c3cn(CCCCCCC)c4ccccc34)C(=O)N(C)C2=O)c2ccccc21
- IC50 [2]: > 100 µM

Structure (SMILES): O=C1NC(=O)C(c2cn(CCOC(CCO)C3COC4(CCCCC4)O3)c3ccccc23)=C1c1c[nH]c2ccccc12 (stereo unspecified)
- inhibition [8]: 77.5%
- IC50 [2]: 2.8 µM

Structure (SMILES): Oc1cc(O)cc(/C=C/c2ccc(O)c(O)c2)c1
- inhibition [1]: > 60%

Structure (SMILES): CN1CCCC1CCn1cc(C2=C(c3c[nH]c4ccccc34)C(=O)NC2=O)c2ccccc21 (stereo unspecified)
- inhibition [8]: 58.2%
- IC50 [2]: 8.3 µM

Structure (SMILES): CN1C(=O)C(c2cn(Cc3ccccc3)c3ccccc23)=C(c2cn(Cc3ccccc3)c3ccccc23)C1=O
- IC50 [2]: 78.3 µM

Structure (SMILES): CN[C@@H]1C[C@H]2O[C@@](C)([C@@H]1OC)n1c3ccccc3c3c4c(c5c6ccccc6n2c5c31)C(=O)NC4
- Activity [9]: inactive

Structure (SMILES): CC(/C=C/C(=O)NO)=C\[C@@H](C)C(=O)c1ccc(N(C)C)cc1
- Activity [10]: Active

Structure (SMILES): O=C1NC(=O)C(c2c[nH]c3cccc(F)c23)=C1c1cn(CCOC(CCO)C2COC3(CCCCC3)O2)c2ccccc12 (stereo unspecified)
- inhibition [8]: 71.9%
- IC50 [2]: 2.5 µM

Structure (SMILES): O=C1NC(=O)C2=C1c1cn(c3ccccc13)CC[C@@H](C1COC3(CCCCC3)O1)OCCn1cc2c2c(F)cccc21 (stereo partly specified)
- inhibition [8]: 55.7%
- IC50 [2]: 20.8 µM

Structure (SMILES): O=C1Cc2c([nH]c3ccccc23)-c2ccccc2N1 [PAULLONE]
- inhibition [8]: 49.4%
- IC50 [5]: 8 µM
- Activity [11]: Active
- IC50 [7]: 50 µM

Structure (SMILES): O=C1NC(=O)C(c2c[nH]c3ccccc23)=C1c1c[nH]c2ccccc12 [RO-316233]
- inhibition [8]: 52.7%
- IC50 [2]: 4.7 µM

Structure (SMILES): O=C1NC(=O)C(c2c[nH]c3cccc(F)c23)=C1c1cn(CCOC(CCO)C(O)CO)c2ccccc12 (stereo unspecified)
- inhibition [8]: 29.9%
- IC50 [2]: 9.5 µM

Structure (SMILES): O=Nc1c(-c2c(O)[nH]c3ccccc23)[nH]c2ccccc12
- inhibition [1]: > 60%

Structure (SMILES): O=C1C(c2c[nH]c3ccccc23)=C(c2c[nH]c3ccccc23)C(=O)N1Cc1ccccc1
- IC50 [2]: 40 µM

Structure (SMILES): CN(C)CCCn1cc(C2=C(c3c[nH]c4ccccc34)C(=O)NC2=O)c2ccccc21 [GF-109203]
- IC50 [3]: 11.7 µM
- IC50 [4]: > 50 µM
- IC50 [2]: 7.3 µM
- IC50 [5]: 23 µM
- IC50 [6]: 7.3 µM
- inhibition [1]: > 60%
- IC50 [7]: > 50 µM

Structure (SMILES): O=C1NC(=O)C2=C1c1cn(c3ccccc13)CCOC(C(O)CO)CCn1cc2c2c(F)cccc21 (stereo unspecified)
- Activity [8]: inactive
- IC50 [2]: > 50 µM

Structure (SMILES): NC(=O)c1cccnc1
- inhibition [8]: 10.6%
